For data set [1], the system named is MRSA. The data set is described as follows: Fluorescence microscopy. In kind it is cell-based, Staphylococcus aureus. The following applies: 12 μg mL^−1, 2 h, 37 °C. The method, boiled down: (§1)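 Mid-log cultures grown at 37 °C, diluted to 1 × 10^6 CFU mL−1, exposed to test compound for 2 h at 37 °C alongside untreated controls. Cells pelleted at 3000 rpm for 15 min at 4 °C and PBS-washed. Stained with DAPI (10 μg mL−1) for 15 min on ice in the dark, washed twice, then stained the same way with PI (5 μg mL−1). Imaged under oil immersion.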

Data set [2] has as its system methicillin-resistant S. aureus (MRSA) (ATCC 33591). Put plainly: microbe, parasite or virus in culture. In kind it is cell-based, Staphylococcus aureus. Particulars: for MIC, Gram-positive, MRSA: ATCC 33591, 18 h.
The test system of data set [3] is methicillin-resistant S. epidermidis (MRSE) (RP62A). The data set is described as follows: microbe, parasite or virus in culture. The class given is cell-based, Staphylococcus epidermidis. The following applies: for MIC, Gram-positive, MRSE: methicillin-resistant (RP62A, 18 h).
In data set [4] the test system is E. coli. The data set is described as follows: Outer membrane permeability assay. The class given is cell-based. Particulars: 1 × MIC; 37 °C, 1 h; percent uptake relative to 16 mM melittin.
Data set [5] has as its system E. coli. The data set is described as follows: Fluorescence microscopy. In kind it is cell-based. The following applies: 12 μg mL^−1, 2 h, 37 °C. In outline:
as §1

The subject of data set [6] is MRSA. Put plainly: Time-kill assay. The following applies: 1 × 10^6 CFU mL^−1, repeated three times. The class given is cell-based, Staphylococcus aureus. In outline: (§2)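 Bacteria grown overnight in TSB at 37 °C to mid-log phase and diluted to 1 × 10^6 CFU mL−1. Incubated with test compound at several concentrations, with suspensions plated on agar at set time points. Plates incubated 20 h at 37 °C before colony counting. Assay repeated three times.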

Data set [7] deals with E. coli. Put plainly: Time-kill assay. The class given is cell-based. Particulars: 2 × MIC; 1 × 10^6 CFU mL^−1; repeated three times. In outline:
as §2

Data set [8] relates to E. coli. Put plainly: Transmission electron microscopy. In kind it is cell-based. The following applies: 12 μg mL^−1, 2 h, TSB, 37 °C. The method, boiled down:
(§3)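 Mid-log bacteria exposed to test compound in TSB for 2 h at 37 °C, with untreated samples as controls. Cells pelleted at 3000 rpm for 15 min, washed four times in PBS, resuspended in deionized water. A drop placed on carbon-coated Cu grids, excess blotted off, dried about 1 h. Imaged by TEM at 60 kV.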

The test system of data set [9] is MRSA. The data set is described as follows: Bacterial membrane depolarization assay, DiSC3. The class given is cell-based, Staphylococcus aureus. Particulars: 1 × MIC, 2 × MIC and 4 × MIC; concentration-dependent; repeated three times with duplicates.
For data set [10], the system named is E. coli. The class given is cell-based. The following applies: 48 h, 0.188 μg mL^−1.
The subject of data set [11] is E. coli. The data set is described as follows: Bacterial membrane depolarization assay, DiSC3. The class given is cell-based. The following applies: 1 × MIC, 2 × MIC and 4 × MIC; concentration-dependent; repeated three times with duplicates.
The nature of data set [12]: HPLC retention time as estimate of amphiphilicity. The class given is physicochemical. The following applies: HPLC data of Table S2 in ESI, which is not in the material.
A further data set deals with E. coli (ATCC 25922). The data set is described as follows: microbe, parasite or virus in culture. In kind it is cell-based. The following applies: for MIC, Gram-negative, E. coli: ATCC 25922, 18 h.
In data set [13] the test system is MRSA. The data set is described as follows: Transmission electron microscopy. In kind it is cell-based, Staphylococcus aureus. Particulars: 12 μg mL^−1, 2 h, TSB, 37 °C. The method, boiled down:
as §3

The test system of data set [14] is P. aeruginosa (ATCC 27853). The data set is described as follows: microbe, parasite or virus in culture. In kind it is cell-based, Pseudomonas aeruginosa. Particulars: for MIC, Gram-negative, P. aeruginosa: ATCC 27853, 18 h.
The subject of data set [15] is MRSA. The class given is cell-based, Staphylococcus aureus. The following applies: 48 h, 0.094 μg mL^−1.

The source of these data is PMC8903075 (Biomaterials science, 2021).

Values after ≈ are worked out from the molar mass of the structure shown. A value given as a limit tells only on which side of the number the result lay.

For `CCCCCCCCCCCC(=O)NCCCC[C@H](NC(=O)c1cc(NC(=O)CN(C[C@H](CCCCN)NC(=O)[C@@H](N)CCCCN)S(=O)(=O)c2ccc(Cl)cc2)cc(NC(=O)CN(C[C@H](CCCCN)NC(=O)[C@@H](N)CCCCN)S(=O)(=O)c2ccc(Cl)cc2)c1)C(N)=O` [Compound 17], in the data set on MRSA [1], the “Membrane integrity of MRSA by DAPI/PI fluorescence” value is on record as “compromised”. The “MIC, Gram-positive, MRSA” value in [2] was 3 to 6 µg/mL. In addition, the “MIC, Gram-positive, MRSE” value in data set [3] was 3 to 6 µg/mL. Further, the “Permeabilization of E. coli outer membrane (NPN uptake)” value with E. coli [4] is recorded as “more than 50%”. The “Membrane integrity of E. coli by DAPI/PI fluorescence” value in the data set on E. coli [5] is “compromised”. The “Time to complete killing of MRSA” value with MRSA [6] (2 × MIC) was at most 6 h. Besides, in the data set on MRSA [6] (8 × MIC), the “Time to eradicate MRSA” value is listed as “roughly 2 h”. Further, the “Time to complete killing of E. coli” value with E. coli [7] is reported as at most 6 h. For the same molecule, the “E. coli cell membrane morphology by TEM” value in the data set on E. coli [8] is reported as “membranes have been damaged”. For the same molecule, the “Membrane depolarization of MRSA, DiSC3(5) fluorescence” value with MRSA [9] is “dramatic enhancement of fluorescence intensity”. Moreover, the “Inhibition of biofilm formation of E. coli” value in the data set on E. coli [10] was “around 40%”. Besides, the “Membrane depolarization of E. coli, DiSC3(5) fluorescence” value in the data set with E. coli [11] is listed as “dramatic enhancement of fluorescence intensity”. The “HPLC retention time (RT), estimate of amphiphilicity” value in [12] is on record as 19.70 min. In the data set on E. coli (ATCC 25922), the “MIC, Gram-negative, E. coli” value was in the range of 3 to 6 µg/mL. Besides, the “MRSA cell membrane morphology by TEM” value with MRSA [13] was “membranes have been damaged”. Moreover, in data set [14], the “MIC, Gram-negative, P. aeruginosa” value fell in the range of 3 to 6 µg/mL. Also, the “Inhibition of biofilm formation of MRSA” value with MRSA [15] is about 50%.
For the molecule `O=C(O)c1cn(C2CC2)c2cc(N3CCNCC3)c(F)cc2c1=O` [Ciprofloxacin, reference compound], the MIC in data set [2] (Staphylococcus aureus, ATCC33591|MRSA, 18 h, read-out: MIC, Gram-positive, MRSA) was 0.75 to 1.5 µg/mL (≈ 2.26 to 4.53 µM); in data set [3] (Staphylococcus epidermidis, MRSE, 18 h, read-out: MIC, Gram-positive, MRSE) it was 0.75 to 1.5 µg/mL (≈ 2.26 to 4.53 µM); with E. coli (ATCC 25922) (Escherichia coli, ATCC25922, 18 h, read-out: MIC, Gram-negative, E. coli), 0.75 to 1.5 µg/mL (≈ 2.26 to 4.53 µM); in data set [14] (Pseudomonas aeruginosa, ATCC27853, 18 h, read-out: MIC, Gram-negative, P. aeruginosa) it was 1.5 to 3 µg/mL (≈ 4.53 to 9.05 µM).
On to `CCCCCCCCCCCC(=O)NCCCC[C@H](NC(=O)c1cc(NC(=O)CN(C[C@H](CCCCN)NC(=O)[C@@H](N)CCCCN)S(=O)(=O)c2ccccc2)cc(NC(=O)CN(C[C@H](CCCCN)NC(=O)[C@@H](N)CCCCN)S(=O)(=O)c2ccccc2)c1)C(N)=O` [Compound 1], for which the “MIC, Gram-positive, MRSA” value in data set [2] is 3 to 6 µg/mL. In data set [3], the “MIC, Gram-positive, MRSE” value is 3 to 6 µg/mL. In addition, the “MIC, Gram-negative, E. coli” value against E. coli (ATCC 25922) lay in the range of 3 to 6 µg/mL. In addition, in [14], the “MIC, Gram-negative, P. aeruginosa” value lay within 6 to 12.5 µg/mL.
On to `CCCCCCCCCCCCCCCC(=O)NCCCC[C@H](NC(=O)c1cc(NC(=O)CN(C[C@H](CCCCN)NC(=O)[C@@H](N)CCCCN)S(=O)(=O)c2ccccc2)cc(NC(=O)CN(C[C@H](CCCCN)NC(=O)[C@@H](N)CCCCN)S(=O)(=O)c2ccccc2)c1)C(N)=O` [Compound 2], for which, in data set [2], the “MIC, Gram-positive, MRSA” value is 6 to 12.5 µg/mL. For the same molecule, the “MIC, Gram-negative, E. coli” value in the data set with E. coli (ATCC 25922) fell in the range of 6 to 12.5 µg/mL.
